Active and inactive are the calls of the source. No cut-off for these calls is given here. Bridge positions count the residues as written; N and C are the ends. Peptide text beside a SMILES is read from it.
Legend:
Furin (Homo sapiens) [1] = molecular target: Furin (Homo sapiens) (UniProt P09958); assay: Inhibition of human furin in human PANC-1 cells assessed as release of fluorescent AMC using Pyr-Arg-Thr-Arg-AMC as substrate preincubated for 10 mins in presence of SFTI-1 then incubation with ligand for 30 mins followed by substrate addition by plate reader analysis; format: cell-based; details: time 40.0 min
Chain of Furin (Homo sapiens) (P09958 whole entry): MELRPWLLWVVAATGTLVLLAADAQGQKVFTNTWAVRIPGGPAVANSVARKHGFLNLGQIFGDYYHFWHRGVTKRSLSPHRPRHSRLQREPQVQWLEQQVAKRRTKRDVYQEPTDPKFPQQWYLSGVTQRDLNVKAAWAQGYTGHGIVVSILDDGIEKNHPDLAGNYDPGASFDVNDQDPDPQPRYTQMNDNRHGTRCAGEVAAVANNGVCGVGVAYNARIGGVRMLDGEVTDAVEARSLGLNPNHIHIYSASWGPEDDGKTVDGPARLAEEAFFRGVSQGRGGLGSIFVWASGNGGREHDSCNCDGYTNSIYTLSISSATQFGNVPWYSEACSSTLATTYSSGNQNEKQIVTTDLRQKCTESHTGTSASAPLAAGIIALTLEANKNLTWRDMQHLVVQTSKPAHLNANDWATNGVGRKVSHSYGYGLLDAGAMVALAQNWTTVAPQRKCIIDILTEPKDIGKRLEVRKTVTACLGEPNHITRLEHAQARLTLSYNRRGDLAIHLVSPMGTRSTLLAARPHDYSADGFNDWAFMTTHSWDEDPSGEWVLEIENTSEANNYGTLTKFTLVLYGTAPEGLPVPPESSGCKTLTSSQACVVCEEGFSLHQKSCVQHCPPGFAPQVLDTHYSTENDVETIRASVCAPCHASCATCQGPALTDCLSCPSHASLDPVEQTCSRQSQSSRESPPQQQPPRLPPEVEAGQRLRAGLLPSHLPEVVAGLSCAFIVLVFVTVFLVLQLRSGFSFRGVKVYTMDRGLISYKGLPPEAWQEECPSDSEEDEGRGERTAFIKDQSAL
Procedure, shortened: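 PANC-1 cells grown in DMEM with 10% FBS and 1% P/S at 37 °C, 5% CO2. Cell lysate was prepared in protease inhibitor cocktail and diluted 10-fold in pH 7.5 HEPES/CaCl2 buffer. It was given SFTI-1 (100 μM final) for 10 min at 37 °C, then peptide (100 μM final) for 30 min, then Pyr-RTR-AMC (100 μM final). AMC release was followed; % inhibition vs no-inhibitor control.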

Furin (Homo sapiens) [2] = molecular target: Furin (Homo sapiens) (UniProt P09958); assay: Inhibition of human furin in human PANC-1 cells assessed as release of fluorescent AMC using Pyr-Arg-Thr-Arg-AMC as substrate preincubated for 30 mins followed by substrate addition by plate reader analysis; format: cell-based; design: concentration or dose not given beside the values
Procedure, shortened: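 PANC-1 lysate (DMEM/10% FBS culture, protease-inhibitor cocktail extraction) was diluted 10-fold in 100 mM HEPES, 1 mM CaCl2, pH 7.5, then warmed 15 min at 37 °C. Peptide (100 μM final) was added for 30 min at 37 °C, then Pyr-RTR-AMC substrate (100 μM final). AMC release was monitored over time; % inhibition relative to no-inhibitor control.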

[3] = molecular target: T1, Transmembrane protease serine 6 (Homo sapiens) (UniProt Q8IU80); assay: Inhibition of recombinant human matriptase 2 using Boc-Gln-Ala-Arg-AMC as substrate at 3.85 to 385 nM preincubated for 30 mins followed by substrate addition and measured for 40 mins by microplate reader method; details: dose 3.85-385 nM, time 70.0 min
T1 sequence (whole entry): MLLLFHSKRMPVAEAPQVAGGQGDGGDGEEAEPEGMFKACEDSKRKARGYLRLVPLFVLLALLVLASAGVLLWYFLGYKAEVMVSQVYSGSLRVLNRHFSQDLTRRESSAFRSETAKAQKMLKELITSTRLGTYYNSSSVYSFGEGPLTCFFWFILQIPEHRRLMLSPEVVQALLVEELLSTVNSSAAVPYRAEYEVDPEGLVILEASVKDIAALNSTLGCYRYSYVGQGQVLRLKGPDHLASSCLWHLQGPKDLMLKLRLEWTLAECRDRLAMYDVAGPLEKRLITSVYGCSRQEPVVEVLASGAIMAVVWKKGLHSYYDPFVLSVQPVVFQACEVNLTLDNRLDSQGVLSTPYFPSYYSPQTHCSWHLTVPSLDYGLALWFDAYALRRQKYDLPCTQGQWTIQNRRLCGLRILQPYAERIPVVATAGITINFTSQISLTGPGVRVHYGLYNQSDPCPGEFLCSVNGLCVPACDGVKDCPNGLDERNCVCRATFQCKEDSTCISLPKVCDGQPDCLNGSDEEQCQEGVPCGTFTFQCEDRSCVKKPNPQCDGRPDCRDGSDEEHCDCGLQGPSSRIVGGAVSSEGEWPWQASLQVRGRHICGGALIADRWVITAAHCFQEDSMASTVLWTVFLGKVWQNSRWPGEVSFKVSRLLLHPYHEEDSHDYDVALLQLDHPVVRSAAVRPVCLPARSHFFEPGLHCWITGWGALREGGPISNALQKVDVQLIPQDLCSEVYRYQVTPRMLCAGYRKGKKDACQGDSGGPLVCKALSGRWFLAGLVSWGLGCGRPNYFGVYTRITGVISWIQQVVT
Procedure, shortened: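 Recombinant human matriptase-2 (1.51 U/mL) in 50 mM Tris-Cl pH 8.3, 150 mM NaCl, 0.01% Triton X-100 was preincubated with compound 30 min at 37 °C. Boc-QAR-AMC (5 μM final) was then added; fluorescence (ex 380/em 450 nm) read ≥40 min. % inhibition vs no-inhibitor control.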

Furin (Homo sapiens) [4] = molecular target: Furin (Homo sapiens) (UniProt P09958); assay: Inhibition of recombinant human furin using Pyr-Arg-Thr-Lys-Arg-AMC as substrate at 2.4 nM preincubated for 30 mins followed by substrate addition and measured for 40 mins by microplate reader method; details: time 70.0 min
[5] = Stability in human serum assessed as parent compound remaining at 1.54 mM and measured after 24 hrs by RP-HPLC analysis; format: ADME, cell-free
Procedure, shortened: (§1)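 Peptide stock (1.54 mM) was diluted 10-fold into human serum and held at 37 °C. Samples were taken at 0, 1, 2, 3, 5 and 24 h, precipitated with equal volume acetonitrile and centrifuged 10 min. Supernatant was analysed by RP-HPLC (C18, 10–90% B over 40 min) and MALDI-TOF MS.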

[6] = Stability in human serum assessed as parent compound remaining at 1.54 mM and measured after 24 hrs by MALDI-MS analysis; format: ADME, cell-free; procedure, shortened: as §1
Furin (Homo sapiens) [7] = molecular target: Furin (Homo sapiens) (UniProt P09958); assay: Inhibition of recombinant human furin using Pyr-Arg-Thr-Lys-Arg-AMC as substrate at 77 nM preincubated for 30 mins followed by substrate addition and measured for 40 mins by microplate reader method; details: time 70.0 min
Furin (Homo sapiens) [8] = molecular target: Furin (Homo sapiens) (UniProt P09958); assay: Inhibition of recombinant human furin using Pyr-Arg-Thr-Lys-Arg-AMC as substrate at 24 nM preincubated for 30 mins followed by substrate addition and measured for 40 mins by microplate reader method; details: time 70.0 min

inhibition (Furin (Homo sapiens) [1])	inhibition (Furin (Homo sapiens) [2])	inhibition [3]	inhibition (Furin (Homo sapiens) [4])	Stability [5]	Stability [6]	inhibition (Furin (Homo sapiens) [7])	inhibition (Furin (Homo sapiens) [8])	Structure (SMILES)
45.9%	64.8%	inactive	40.2%					CC[C@H](C)[C@@H]1NC(=O)[C@@H]2CCCN2C(=O)[C@@H]2CCCN2C(=O)[C@H]([C@@H](C)CC)NC(=O)[C@H](CO)NC(=O)[C@H](CCCCN)NC(=O)[C@H](CCCCN)NC(=O)[C@@H]2CSSC[C@H](NC1=O)C(=O)N[C@@H](Cc1ccccc1)C(=O)N[C@@H](CCCCN)C(=O)N[C@@H](CCCNC(=N)N)C(=O)N[C@@H](CCCNC(=N)N)C(=O)N2 (cyclo(KRRCKKSIPPICF); disulfide 4-12)
46.6%	68.3%	inactive	43.7%	Stable	Stable			CC[C@H](C)[C@@H]1NC(=O)[C@@H]2CCCN2C(=O)[C@@H]2CCCN2C(=O)[C@H]([C@@H](C)CC)NC(=O)[C@H](CO)NC(=O)[C@H](CCCCN)NC(=O)[C@H](CCCCN)NC(=O)[C@@H](NC(=O)[C@H](CCCNC(=N)N)NC(=O)[C@H](CCCNC(=N)N)NC(=O)[C@@H](N)CCCNC(=N)N)CSSC[C@@H](C(=O)N[C@@H](Cc2ccccc2)C(N)=O)NC1=O (H-RRRCKKSIPPICF-NH2; disulfide 4-12)
	98.4%							CC[C@H](C)[C@@H]1NC(=O)[C@@H]2CCCN2C(=O)[C@@H]2CCCN2C(=O)[C@H]([C@@H](C)CC)NC(=O)[C@H](CO)NC(=O)[C@H](CCCCN)NC(=O)[C@H]([C@H](C)O)NC(=O)[C@@H]2CSSC[C@H](NC1=O)C(=O)N[C@@H](Cc1ccccc1)C(=O)N1CCC[C@H]1C(=O)N[C@H](C(=O)O)CC(=O)NC(=N)NCCC[C@@H](C(N)=O)C(=O)N2
34.7%	50.4%	inactive		Stable	Stable			CC[C@H](C)[C@@H]1NC(=O)[C@@H]2CCCN2C(=O)[C@@H]2CCCN2C(=O)[C@H]([C@@H](C)CC)NC(=O)[C@H](CO)NC(=O)[C@H](CCCCN)NC(=O)[C@H](CCCCN)NC(=O)[C@@H](NC(=O)[C@H](CCCNC(=N)N)NC(=O)[C@@H](N)CCCCN)CSSC[C@@H](C(=O)N[C@@H](Cc2ccccc2)C(N)=O)NC1=O (H-KRCKKSIPPICF-NH2; disulfide 3-11)
45.2%	58.8%	inactive	34.7%					CC[C@H](C)[C@@H]1NC(=O)[C@@H]2CCCN2C(=O)[C@@H]2CCCN2C(=O)[C@H]([C@@H](C)CC)NC(=O)[C@H](CO)NC(=O)[C@H](CCCCN)NC(=O)[C@H](CCCCN)NC(=O)[C@@H]2CSSC[C@H](NC1=O)C(=O)N[C@@H](Cc1ccccc1)C(=O)N[C@@H](CCCNC(=N)N)C(=O)N[C@@H](CCCNC(=N)N)C(=O)N[C@@H](CCCNC(=N)N)C(=O)N2 (cyclo(RRRCKKSIPPICF); disulfide 4-12)
			97.2%			3.72%	46.1%	CC[C@H](C)[C@@H]1NC(=O)[C@@H]2CCCN2C(=O)[C@@H]2CCCN2C(=O)[C@H]([C@@H](C)CC)NC(=O)[C@H](CO)NC(=O)[C@H](CCCCN)NC(=O)[C@H](CCCCN)NC(=O)[C@@H]2CSSC[C@H](NC1=O)C(=O)N[C@@H](Cc1ccccc1)C(=O)N[C@@H](CCCNC(=N)N)C(=O)N[C@@H](CCCNC(=N)N)C(=O)N2 (cyclo(CFRRCKKSIPPI); disulfide 1-5)
			63%			0.2%	6.02%	CC[C@H](C)[C@@H]1NC(=O)[C@@H]2CCCN2C(=O)[C@@H]2CCCN2C(=O)[C@H]([C@@H](C)CC)NC(=O)[C@H](CO)NC(=O)[C@H](CCCCN)NC(=O)[C@H](CCCCN)NC(=O)[C@@H](NC(=O)[C@H](CCCNC(=N)N)NC(=O)[C@@H](N)CCCNC(=N)N)CSSC[C@@H](C(=O)N[C@@H](Cc2ccccc2)C(N)=O)NC1=O (H-RRCKKSIPPICF-NH2; disulfide 3-11)
			66.5%			0.1%	3.98%	CC[C@H](C)[C@@H]1NC(=O)[C@@H]2CCCN2C(=O)[C@@H]2CCCN2C(=O)[C@H]([C@@H](C)CC)NC(=O)[C@H](CO)NC(=O)[C@H](CCCCN)NC(=O)[C@H](CCCCN)NC(=O)[C@@H](NC(=O)[C@H](CCCNC(=N)N)NC(=O)[C@H](CCCNC(=N)N)NC(=O)[C@@H](N)CCCCN)CSSC[C@@H](C(=O)N[C@@H](Cc2ccccc2)C(N)=O)NC1=O (H-KRRCKKSIPPICF-NH2; disulfide 4-12)

— ChEMBL document CHEMBL5252656, “Cyclic Peptidic Furin Inhibitors Developed by Combinatorial Chemistry” (ACS Med Chem Lett, 2023)
